pIC50, pKi: −log10 of the molar value. The source made the active and inactive calls. The rule behind the calls is not given here.
How the values were obtained:
[1] = target: T1, Type-1 angiotensin II receptor B (Rattus norvegicus, UniProt P29089); assay: Compound was evaluated for its binding affinity towards rat Angiotensin II receptor, type 1
T1 sequence (P29089 whole entry): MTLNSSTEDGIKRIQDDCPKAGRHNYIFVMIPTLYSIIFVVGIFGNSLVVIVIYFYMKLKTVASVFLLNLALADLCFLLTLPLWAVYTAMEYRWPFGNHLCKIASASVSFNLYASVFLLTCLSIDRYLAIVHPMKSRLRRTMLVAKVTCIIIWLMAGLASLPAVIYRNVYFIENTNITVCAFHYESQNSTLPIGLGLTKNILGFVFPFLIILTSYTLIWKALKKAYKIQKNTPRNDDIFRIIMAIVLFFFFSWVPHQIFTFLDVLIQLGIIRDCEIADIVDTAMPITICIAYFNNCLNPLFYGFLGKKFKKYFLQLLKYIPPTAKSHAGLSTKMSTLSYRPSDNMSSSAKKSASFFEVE
In short: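 Rat aortic smooth muscle cells grown 48 h to 90% confluency in HEPES-buffered DMEM with 10% FCS. Assayed in DMEM with 0.1% BSA and 0.01% sodium azide, using 0.2 nM [125I]-Sar-Ile-angiotensin II and increasing compound. Nonspecific binding defined with 10 µM Ang II. Incubated 2 h at room temperature with shaking, washed with cold PBS, lysed in 1% Triton X-100, gamma-counted. IC50 obtained by curve fitting.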

[2] = target: T2, Endothelin-1 receptor (Homo sapiens, UniProt P25101); assay: Compound was evaluated for its binding affinity towards human Endothelin A receptor
T2 sequence (P25101 whole entry): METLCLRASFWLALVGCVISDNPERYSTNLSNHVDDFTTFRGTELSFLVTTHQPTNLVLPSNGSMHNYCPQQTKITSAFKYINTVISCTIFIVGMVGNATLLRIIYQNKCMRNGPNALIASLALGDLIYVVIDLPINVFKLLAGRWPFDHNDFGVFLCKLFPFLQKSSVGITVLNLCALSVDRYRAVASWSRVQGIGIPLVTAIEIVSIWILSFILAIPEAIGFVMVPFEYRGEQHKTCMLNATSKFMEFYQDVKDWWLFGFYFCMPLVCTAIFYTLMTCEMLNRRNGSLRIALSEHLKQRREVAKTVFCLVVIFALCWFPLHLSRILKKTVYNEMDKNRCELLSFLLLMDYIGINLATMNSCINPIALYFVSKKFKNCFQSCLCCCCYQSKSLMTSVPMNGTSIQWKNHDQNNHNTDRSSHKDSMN
In short: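 CHO-K1 cells expressing human ETA receptor, seeded 1.8×10^4 cells/well 24 h before assay. Binding run in 50 mM Tris pH 7.4 with 1% BSA and 2 µM phosphoramidon, using 0.25 nM [125I]-ET-1 and competing drug. Nonspecific binding defined with 500 nM ET-1. Incubated 4 h at 4 °C with shaking, washed, cells dissolved in 0.5 N NaOH, gamma-counted.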

[3] = system: Rattus norvegicus; assay: Compound was tested for its activity in bET-1 pressor test following intravenous administration; format: functional
[4] = system: Rattus norvegicus; assay: Compound was tested for its activity in bET-1 pressor test following oral administration; format: functional
In short: (§1)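 Conscious normotensive rats challenged iv with big ET-1 (1.0 nmol/kg). A control response was obtained after vehicle. Compound was then given orally, and bET-1 was re-injected iv at 15, 105 and 195 min after dosing. Mean blood pressure followed up to 3 h, with area over curve used as read-out; n = 4 per dose.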

[5] = system: Rattus norvegicus; assay: Compound was tested for its activity in Ang II pressor test following intravenous administration; NE = No effect; format: functional, organism-based
[6] = system: Rattus norvegicus; assay: Compound was tested for its activity in Ang II pressor test following oral administration; NE = No effect; format: functional, organism-based
In short: (§2)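 Conscious normotensive rats carrying carotid artery and jugular vein catheters. […] Compound was given by oral gavage, and rats were rechallenged with Ang II at intervals up to 240 min. Percent inhibition taken from the maximum blood pressure rise before versus after drug; n = 4 per dose.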

[7] = target: T3, Type-1 angiotensin II receptor (Homo sapiens, UniProt P30556); assay: Compound was evaluated for inhibitory activity against human Angiotensin II receptor, type 1
T3 sequence (P30556 whole entry): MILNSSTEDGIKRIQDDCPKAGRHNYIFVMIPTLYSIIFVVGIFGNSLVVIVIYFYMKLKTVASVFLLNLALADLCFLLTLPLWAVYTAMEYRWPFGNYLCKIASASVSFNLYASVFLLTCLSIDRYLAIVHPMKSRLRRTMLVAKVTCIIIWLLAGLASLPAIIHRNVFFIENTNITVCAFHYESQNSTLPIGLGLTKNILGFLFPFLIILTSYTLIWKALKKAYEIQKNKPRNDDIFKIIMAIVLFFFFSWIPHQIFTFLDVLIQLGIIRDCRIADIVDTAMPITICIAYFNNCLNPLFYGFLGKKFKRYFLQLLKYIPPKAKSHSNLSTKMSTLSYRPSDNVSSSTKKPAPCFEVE
In short: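 Human recombinant AT1 receptor membranes in 50 mM Tris-HCl pH 7.4 with 10 mM MgCl2, 1 mM EDTA and 0.1% BSA. Incubated with 0.2 nM [125I]-Sar-Ile-angiotensin II and increasing compound concentrations, 60 min at 37 °C. Nonspecific binding defined with 10 µM angiotensin II. Bound and free label separated, then gamma-counted.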

[8] = Pharmacokinetic parameter MRT value determined in rat at a dose of 10(umol/kg) following peroral administration (mean+/-SD); format: ADME, organism-based; settings: in vivo, po
In short: (§3)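 Male rats dosed at 10 µmol/kg, iv or po (n = 6 per route). Plasma exposure followed to give AUC0-∞, clearance, Vss, t1/2 and MRT (iv), and Cmax, Tmax, t1/2, MRT, AUC and oral bioavailability (po). Values reported as mean ± SD.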

[9] = Pharmacokinetic parameter MRT value was determined in rat at a dose of 10(umol/kg) following intravenous administration (mean+/-SD); format: ADME, organism-based; settings: in vivo; in short: as §3
[10] = A dose of 10 (umol/kg) was administered pre orally to rat and plasma concentration was reported (mean+/-SD); format: ADME, organism-based; set-up: dose 10 umol/kg, route oral; settings: po; in short: as §3
[11] = Pharmacokinetic parameter Volume of distribution was determined in rat following i.v. administration of a dose of 10 (umol/kg) (mean+/-SD); format: ADME, organism-based; settings: in vivo, iv, read-out: Vss; in short: as §3
[12] = half life was determined in rat at a dose of 10 (umol/kg) following intravenous administration (mean+/-SD); format: ADME, organism-based; settings: in vivo; in short: as §3
[13] = half life was determined in rat at a dose of 10 (umol/kg) following peroral administration (mean+/-SD); format: ADME, organism-based; settings: in vivo, po; in short: as §3
[14] = A dose of 10(umol/kg) was administered orally to rat and % bioavailability was determined; format: ADME, organism-based; settings: in vivo, po, read-out: Bioavailabiility; in short: as §3
[15] = Pharmacokinetic parameter Area under curve reported following intravenous administration at a dose of 10 (umol/kg) (mean+/-SD); format: ADME; in short: as §3
[16] = Pharmacokinetic parameter Area under curve reported following peroral administration at a dose of 10 (umol/kg) (mean+/-SD); format: ADME; settings: po; in short: as §3
[17] = A dose of 10(umol/kg) was administered orally to rat and Tmax value was determined (mean+/-SD); format: ADME, organism-based; settings: in vivo, po; in short: as §3
[18] = Pharmacokinetic parameter Plasma clearance determined after intravenous administration at a dose of 10 (umol/kg) (mean+/-SD); format: ADME, organism-based; in short: as §3
[19] = system: Rattus norvegicus; assay: (§4) Compound was tested for its activity in Ang II pressor test following intravenous administration; format: ADME, organism-based
[20] = system: Rattus norvegicus; assay: Compound was tested for its activity in Ang II pressor test following oral administration; format: functional; in short: as §2
[21] = system: Rattus norvegicus; assay: as §4; format: functional
[22] = system: Rattus norvegicus; assay: Compound was tested for its activity in bET-1 pressor test following intravenous administration; NE = No effect; format: functional, organism-based
[23] = system: Rattus norvegicus; assay: Compound was tested for its activity in bET-1 pressor test following oral administration; NE = No effect; format: functional, organism-based; in short: as §1

CCCCC1=NC2(CCCC2)C(=O)N1Cc1ccc(-c2ccccc2S(=O)(=O)Nc2onc(C)c2C)cc1
pKi [1]: 8.33
pKi [2]: 7.41

Cc1noc(NS(=O)(=O)c2ccccc2-c2ccc(-c3ncco3)cc2)c1C
pKi [1]: < 5.00
ED50 [3]: 0.9 µmol/kg
ED50 [4]: 10 µmol/kg
NE [5]: inactive
NE [6]: inactive

CCCc1cc(Cn2c(CC)nc3c(C)cc(C)nc32)ccc1OC(C(=O)NS(=O)(=O)c1ccc(C(C)C)cc1)c1ccc2c(c1)OCO2 (stereo not drawn)
pIC50 [7]: 7.89

CCCCC1=NC2(CCCC2)C(=O)N1Cc1ccc(-c2ccccc2S(=O)(=O)Nc2onc(C)c2C)c(CN2CCC(C)(C)C2=O)c1 [BMS-248360]
MRT [8]: 5 h
MRT [9]: 6.4 h
Cmax [10]: 3.1 µM
Vd [11]: 1.4 L/kg
half-life [12]: 5.5 h
half-life [13]: 3 h
bioavailability [14]: 38%
AUC [15]: 50 µM·h
AUC [16]: 19 µM·h
Tmax [17]: 0.7 h
clearance [18]: 3.8 mL/min/kg
ED50 [19]: 1.4 µmol/kg
ED50 [20]: 39 µmol/kg
ED50 [3]: 2.1 µmol/kg
ED50 [4]: 26 µmol/kg

CCCCC1=NC2(CCCC2)C(=O)N1Cc1ccc(-c2ccccc2-c2nnn[nH]2)cc1 [IRBESARTAN]
pKi [1]: 9.10
ED50 [21]: 0.3 µmol/kg
ED50 [20]: 16 µmol/kg
NE [22]: inactive
Activity [23]: inactive

Reference: ChEMBL document CHEMBL1135999, “Discovery of N-isoxazolyl biphenylsulfonamides as potent dual angiotensin II and endothelin A receptor antagonists” (J Med Chem, 2002)
